The target in data set [1] is T1, Renin (Homo sapiens, UniProt P00797).
T1 sequence (P00797 whole entry): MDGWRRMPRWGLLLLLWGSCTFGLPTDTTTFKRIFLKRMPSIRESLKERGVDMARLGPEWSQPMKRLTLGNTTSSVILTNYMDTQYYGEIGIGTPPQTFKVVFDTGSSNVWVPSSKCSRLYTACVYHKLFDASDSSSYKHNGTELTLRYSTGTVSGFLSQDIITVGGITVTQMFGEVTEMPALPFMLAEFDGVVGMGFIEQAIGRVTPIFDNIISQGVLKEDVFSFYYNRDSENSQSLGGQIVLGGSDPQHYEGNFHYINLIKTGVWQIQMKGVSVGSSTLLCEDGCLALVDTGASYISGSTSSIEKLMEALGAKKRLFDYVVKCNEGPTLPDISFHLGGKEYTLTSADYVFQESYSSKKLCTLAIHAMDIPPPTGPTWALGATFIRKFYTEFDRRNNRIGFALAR
The experiment in a line: In vitro potency against purified renin at a pH of 6.0. The method, boiled down:
(§1)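 Human renin, either purified enzyme or renin in plasma, was assayed at the stated pH. Inhibition was reported as IC50 in nM.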

The target in data set [2] is T1, Renin. The data set can be described thus: In vitro potency against plasma renin at a pH of 7.4. The format is cell-free. The method in brief: as §1
The target in data set [3] is T1, Renin. The experiment in a line: In vitro potency against purified renin at a pH of 7.4. The method in brief:
as §1

Data set [4] deals with T1, Renin. The data set can be described thus: In vitro potency against plasma renin at a pH of 6.0. The format is cell-free. The method in brief:
as §1

Data set [5] can be described thus: Bioavailability in monkey (dose 10 mg/kg i.d. or 0.3 mg/kg i.v.). The format is ADME, organism-based. Conditions: primates, in vivo, iv. The method in brief:
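Male cynomolgus monkeys (3–5 kg), salt-depleted, fasted overnight, pentobarbital-anesthetized (15 mg/kg bolus, then 0.10 mg kg⁻¹ min⁻¹ infusion). Compound given as HCl salt solution, either iv via a leg vein or id by catheter into the proximal duodenum after laparotomy; one dose per monkey. Serial plasma levels were measured by HPLC or bioassay, and AUC was fitted to a biexponential decay. Bioavailability = dose-corrected AUC(id)/AUC(iv) × 100.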

As a reminder, the IC50 is the midpoint of a concentration-inhibition curve. At Renin [1], `CCCC[C@H](O[C@@H](Cc1ccccc1)C(=O)N1CCC(OCCC)CC1)C(=O)N[C@@H](CC1CCCCC1)[C@@H](O)[C@@H](O)CC(C)C` came in with an IC50 of 290 nM.
Turning to `CCCC[C@H](O[C@@H](Cc1ccccc1)C(=O)N1CCC(SCOC)CC1)C(=O)N[C@@H](CC1CCCCC1)[C@@H](O)[C@@H](O)CC(C)C`, the IC50 on Renin [2] amounted to 120 nM; on Renin [1] it was 1.8 nM.
Take `CCOC(=O)C(CCc1ccccc1)N[C@@H](CC(C)C)C(=O)N[C@@H](CC1CCCCC1)[C@@H](O)[C@@H](O)CC(C)C` (stereo in doubt): on Renin [1], the IC50 was 240 nM.
Same read-out and setting: the figure for `CCNC(=O)[C@H](Cc1ccccc1)O[C@@H](C)C(=O)N[C@@H](CC1CCCCC1)[C@@H](O)[C@@H](O)CC(C)C` is 130 nM; for `CC(C)CC(N[C@@H](CCc1ccccc1)C(=O)OC(C)(C)C)C(=O)N[C@@H](CC1CCCCC1)[C@@H](O)[C@@H](O)CC(C)C` (stereo in doubt; form 2) it is 1000 nM; for `CC(C)C[C@H](O)[C@H](O)[C@H](CC1CCCCC1)NC(=O)C(C)N[C@H](Cc1ccccc1)C(=O)N1CCOCC1` (single isomer, unassigned; less polar) it is 1600 nM.
The same measure, in the same setting: the figure for `CCCC[C@H](O[C@@H](Cc1ccccc1)C(=O)N1CCC(OC[S+](C)[O-])CC1)C(=O)N[C@@H](CC1CCCCC1)[C@@H](O)[C@@H](O)CC(C)C` (some centres undefined) is 770 nM.
On to `COCOC1CCN(C(=O)[C@H](Cc2ccccc2)O[C@@H](C)C(=O)N[C@@H](CC2CCCCC2)[C@@H](O)[C@@H](O)CC(C)C)CC1`, for which the values for the IC50 against Renin [2], at Renin [3] and against Renin [4] were 340 nM, 7 nM and 27 nM, respectively.
Compound `CCCC[C@H](O[C@@H](Cc1ccccc1)C(=O)N1CCC(OC)CC1)C(=O)N[C@@H](CC1CCCCC1)[C@@H](O)[C@@H](O)CC(C)C` came in with an IC50 against Renin [1] of 44 nM.
Turning to `CCCC[C@H](O[C@@H](Cc1ccccc1)C(=O)N1CCOCC1)C(=O)N[C@@H](CC1CCCCC1)[C@@H](O)[C@@H](O)CC(C)C`, the IC50 against Renin [2] turned out to be 1000 nM; at Renin [1] it was 15 nM.
At Renin [1], `CC(C)C[C@@H](N[C@@H](Cc1ccccc1)C(=O)OC(C)(C)C)C(=O)N[C@@H](CC1CCCCC1)[C@@H](O)[C@@H](O)CC(C)C` yielded an IC50 of 2700 nM.
Compound `CCCC[C@H](O[C@@H](Cc1ccccc1)C(=O)N1CCC(OCSC)CC1)C(=O)N[C@@H](CC1CCCCC1)[C@@H](O)[C@@H](O)CC(C)C` gave an IC50 on Renin [1] of 130 nM.
With `CCCC[C@@H](N[C@@H](Cc1ccccc1)C(=O)N1CCOCC1)C(=O)N[C@@H](CC1CCCCC1)[C@@H](O)[C@@H](O)CC(C)C`, on Renin [1], the IC50 was found to be 750 nM.
For `CCCC[C@H](O[C@@H](Cc1ccccc1)C(=O)N1CCCCC1)C(=O)N[C@@H](CC1CCCCC1)[C@@H](O)[C@@H](O)CC(C)C`, at Renin [1], half-maximal inhibition (IC50) required 24 nM.
For the compound `CCCC[C@H](O[C@@H](Cc1ccccc1)C(=O)N1CCC(OCS(C)(=O)=O)CC1)C(=O)N[C@@H](CC1CCCCC1)[C@@H](O)[C@@H](O)CC(C)C`, half-maximal inhibition against Renin [1] (IC50) was put at 780 nM.
For the compound `CCOC(=O)C(CCc1ccccc1)N[C@@H](CC(C)C)C(=O)N[C@@H](CC1CCCCC1)[C@@H](O)[C@@H](O)CC(C)C` (single isomer, unassigned; more polar), the IC50 on Renin [1] was determined as 160 nM.
Take `CC(C)C[C@H](N[C@@H](Cc1ccccc1)C(=O)OC(C)(C)C)C(=O)N[C@@H](CC1CCCCC1)[C@@H](O)[C@@H](O)CC(C)C`: 340 nM corresponded to half-maximal inhibition on Renin [1] (IC50).
`CCCCC1CCN(C(=O)[C@H](Cc2ccccc2)O[C@@H](CCCC)C(=O)N[C@@H](CC2CCCCC2)[C@@H](O)[C@@H](O)CC(C)C)CC1`: the midpoint of inhibition on Renin [1], the IC50, lay at 1100 nM.
The bioavailability is dose-corrected exposure relative to a reference, in per cent. Regarding `CCCCNC(=O)[C@@H](C[C@H](O)[C@H](CC1CCCCC1)NC(=O)[C@H](CCCC)N[C@@H](Cc1ccccc1)C(=O)N1CCC(OCOC)CC1)C(C)C`, the IC50 turned out to be 8.7 nM on Renin [2] and 0.9 nM against Renin [1]. The compound further came in with a bioavailability in data set [5] of 7.1%.
As for `CCCCNC(=O)[C@@H](C[C@H](O)[C@H](CC1CCCCC1)NC(=O)[C@H](CCCC)O[C@@H](Cc1ccccc1)C(=O)N1CCC(OCOC)CC1)C(C)C`, the IC50 against Renin [2] came to 8.2 nM; against Renin [1] it was 1.2 nM.
Regarding `CCCC[C@H](O[C@@H](Cc1ccccc1)C(=O)N1CCC(OCOC)CC1)C(=O)N[C@@H](CC1CCCCC1)[C@@H](O)[C@@H](O)CC(C)C`, the IC50 was 13 nM at Renin [2], 3.2 nM on Renin [3], 3 nM at Renin [4] and 1 nM at Renin [1].
The compound `CCOC(=O)C(CCc1ccccc1)N[C@@H](C)C(=O)N[C@@H](CC1CCCCC1)[C@@H](O)[C@@H](O)CC(C)C` (single isomer, unassigned; less polar) gave an IC50 against Renin [1] of 130 nM.
On the same count and under the same terms, the figure for `CC(C)C[C@H](O)[C@H](O)[C@H](CC1CCCCC1)NC(=O)C(C)N[C@@H](Cc1ccccc1)C(=O)N1CCOCC1` (single isomer, unassigned; more polar) is 1000 nM.
Take `CCCC[C@H](N[C@@H](Cc1ccccc1)C(=O)N1CCC(OCCOC)CC1)C(=O)N[C@@H](CC1CCCCC1)[C@@H](O)[C@@H](O)CC(C)C`: the IC50 against Renin [2] amounted to 1800 nM; against Renin [1], 31 nM.
As for `CCN(CC)C(=O)[C@H](Cc1ccccc1)O[C@@H](C)C(=O)N[C@@H](CC1CCCCC1)[C@@H](O)[C@@H](O)CC(C)C`, at Renin [1], the IC50 is over 1000 nM.
On Renin [1], `CCOC(=O)C(CCc1ccccc1)N[C@@H](C)C(=O)N[C@@H](CC1CCCCC1)[C@@H](O)[C@@H](O)CC(C)C` (single isomer, unassigned; more polar) displayed an IC50 of 150 nM.
As to `CC(C)C[C@H](O)[C@H](O)[C@H](CC1CCCCC1)NC(=O)[C@H](C)O[C@@H](Cc1ccccc1)C(=O)N1CCCCC1`, the IC50 worked out at 8100 nM at Renin [2] and 25 nM at Renin [1].
Turning to `CC[C@H](O[C@@H](Cc1ccccc1)C(=O)N1CCC(OCOC)CC1)C(=O)N[C@@H](CC1CCCCC1)[C@@H](O)[C@@H](O)CC(C)C`, the IC50 against Renin [2] came to 120 nM; against Renin [3], 5.4 nM; against Renin [4], 7.9 nM; against Renin [1], 0.9 nM.
In turn, `CC(C)C[C@H](O)[C@H](O)[C@H](CC1CCCCC1)NC(=O)[C@H](C)O[C@@H](Cc1ccccc1)C(=O)N1CCC1` registered an IC50 on Renin [2] of 1000 nM.
The compound `C=CCOC1CCN(C(=O)[C@H](Cc2ccccc2)O[C@@H](CCCC)C(=O)N[C@@H](CC2CCCCC2)[C@@H](O)[C@@H](O)CC(C)C)CC1` yielded an IC50 against Renin [1] of 160 nM.
As to `CCCC[C@H](N[C@@H](Cc1ccccc1)C(=O)N1CCOCC1)C(=O)N[C@@H](CC1CCCCC1)[C@@H](O)[C@@H](O)CC(C)C`, the IC50 on Renin [2] was found to be 1200 nM; against Renin [1], 13 nM.
Consider `CC(C)CC(N[C@@H](CCc1ccccc1)C(=O)OC(C)(C)C)C(=O)N[C@@H](CC1CCCCC1)[C@@H](O)[C@@H](O)CC(C)C` (stereo in doubt; form 1), for which 4000 nM corresponded to half-maximal inhibition against Renin [1] (IC50).
Turning to `CCCC[C@H](N[C@@H](Cc1ccccc1)C(=O)N1CCC(OCOC)CC1)C(=O)N[C@@H](CC1CCCCC1)[C@@H](O)[C@@H](O)CC(C)C`, the IC50 on Renin [2] is 17 nM; on Renin [3], 2.8 nM; against Renin [4], 3.9 nM; on Renin [1] it was 1.1 nM.
As for `CCCC[C@H](O[C@@H](Cc1ccccc1)C(=O)N1CCC(CCOC)CC1)C(=O)N[C@@H](CC1CCCCC1)[C@@H](O)[C@@H](O)CC(C)C`, the IC50 against Renin [2] is 1300 nM; against Renin [1], 18 nM.
With `CCCC[C@H](O[C@@H](Cc1ccccc1)C(=O)N1CCC(O)CC1)C(=O)N[C@@H](CC1CCCCC1)[C@@H](O)[C@@H](O)CC(C)C`, the IC50 against Renin [1] was determined as 130 nM.
In the case of `CC(C)C[C@H](O)[C@H](O)[C@H](CC1CCCCC1)NC(=O)[C@H](C)O[C@@H](Cc1ccccc1)C(=O)N1CCOCC1`, the IC50 against Renin [2] was determined as 4300 nM; against Renin [1], 45 nM.
As to `CC(C)C[C@H](O)[C@H](O)[C@H](CC1CCCCC1)NC(=O)C(C)N[C@@H](Cc1ccccc1)C(=O)N1CCOCC1` (single isomer, unassigned; less polar), half-maximal inhibition at Renin [1] (IC50) was put at 85 nM.
Turning to `CC(C)C[C@H](O)[C@H](O)[C@H](CC1CCCCC1)NC(=O)C(C)N[C@H](Cc1ccccc1)C(=O)N1CCOCC1` (single isomer, unassigned), half-maximal inhibition against Renin [1] (IC50) was put at 1000 nM.
Take `CCC[C@H](O[C@@H](Cc1ccccc1)C(=O)N1CCC(OCOC)CC1)C(=O)N[C@@H](CC1CCCCC1)[C@@H](O)[C@@H](O)CC(C)C`: the half-maximal inhibitory concentration (IC50) amounted to 31 nM against Renin [2], 5.5 nM at Renin [3], 3.3 nM on Renin [4] and 1.4 nM against Renin [1].
On to `CC(C)C[C@H](O)[C@H](O)[C@H](CC1CCCCC1)NC(=O)[C@H](C)O[C@@H](Cc1ccccc1)C(=O)N1CCCC1`, for which the IC50 against Renin [2] was determined as 3700 nM.

The record behind these values is ChEMBL document CHEMBL1126032, “Nonpeptide renin inhibitors employing a novel 3-aza(or oxa)-2,4-dialkyl glutaric acid moiety as a P2/P3 amide bond replacement” (J Med Chem, 1992).
